Source: ChEMBL document CHEMBL3596157, “Heteroaromatic analogs of the resveratrol analog DMU-212 as potent anti-cancer agents” (2015)

How the values were obtained:
Type in all cases: functional
[1] = system: MDA-MB-231; experiment: Growth inhibition of human MDA-MB-231/ATCC cells after 48 hrs by SRB assay; details: MDA-MB-231, 48 h
How it was run: (§1)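 NCI-60 panel screen. Cells exposed for 48 h to five concentrations (10−4, 10−5, 10−6, 10−7 and 10−8 M). Sulforhodamine B optical density is read just before compound addition (time zero) and after 48 h, for both treated and vehicle-control wells. Percent growth is calculated against control. GI50 is the concentration giving a 50% reduction in net cell growth relative to cell numbers on day 0.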

[2] = system: IGROV-1; experiment: Growth inhibition of human IGROV1 cells after 48 hrs by SRB assay; details: IGROV-1, 48 h; how it was run: as §1
[3] = system: TK-10; experiment: Growth inhibition of human TK10 cells after 48 hrs by SRB assay; details: TK-10, 48 h
How it was run: (§2)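 NCI-60 panel cells; preliminary single-dose screen at 10−5 M, then five-dose testing at 10−4 to 10−8 M (tenfold steps) with 48 h exposure. SRB-stained optical density read before compound addition (time zero), after 48 h with compound, and with vehicle control. Percent growth is calculated against control. GI50 is the concentration giving 50% reduction in net growth relative to day-0 cell number.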

[4] = system: OVCAR-8; experiment: Growth inhibition of human OVCAR8 cells after 48 hrs by SRB assay; details: OVCAR-8, 48 h; how it was run: as §1
[5] = Growth inhibition of human RPMI8226 cells after 48 hrs by SRB assay; details: RPMI-8226, 48 h; how it was run: as §1
[6] = Growth inhibition of human MOLT4 cells after 48 hrs by SRB assay; details: MOLT-4, 48 h; how it was run: as §1
[7] = Growth inhibition of human NCI-ADR-RES cells after 48 hrs by SRB assay; how it was run: as §1
[8] = system: MDA-MB-435; experiment: Growth inhibition of human MDA-MB-435 cells after 48 hrs by SRB assay; details: MDA-MB-435, 48 h; how it was run: as §1
[9] = system: SK-OV-3; experiment: Growth inhibition of human SKOV3 cells after 48 hrs by SRB assay; details: SK-OV-3, 48 h; how it was run: as §1
[10] = system: CCRF-CEM; experiment: Growth inhibition of human CCRF-CEM cells after 48 hrs by SRB assay; how it was run: as §1
[11] = system: K562; experiment: Growth inhibition of human K562 cells after 48 hrs by SRB assay; details: K562, 48 h; how it was run: as §1
[12] = Growth inhibition of human SF295 cells after 48 hrs by SRB assay; details: SF-295, 48 h; how it was run: as §1
[13] = system: SF-268; experiment: Growth inhibition of human SF268 cells after 48 hrs by SRB assay; details: SF-268, 48 h; how it was run: as §1
[14] = system: Malme-3M; experiment: Growth inhibition of human MALME-3M cells after 48 hrs by SRB assay; how it was run: as §1
[15] = system: HL-60(TB); experiment: Growth inhibition of human HL-60(TB) cells after 48 hrs by SRB assay; details: HL-60, 48 h
How it was run: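 NCI-60 panel screen: cells were exposed to test agent at five concentrations (10−4, 10−5, 10−6, 10−7 and 10−8 M) for 48 h. Sulforhodamine B optical density was read at time zero and after exposure to compound or vehicle control, and growth percentage versus control was calculated. GI50 was taken as the concentration giving a 50% reduction in net cell growth relative to day 0 cell numbers.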

[16] = system: SK-MEL-2; experiment: Growth inhibition of human SK-MEL-2 cells after 48 hrs by SRB assay; details: SK-MEL-2, 48 h; how it was run: as §1
[17] = system: A549; experiment: Growth inhibition of human A549/ATCC cells after 48 hrs by SRB assay; details: A549, 48 h; how it was run: as §1
[18] = system: NCI-H522; experiment: Growth inhibition of human NCI-H522 cells after 48 hrs by SRB assay; details: NCI-H522, 48 h; how it was run: as §1
[19] = system: SN12C; experiment: Growth inhibition of human SN12C cells after 48 hrs by SRB assay; how it was run: as §1
[20] = system: UACC-62; experiment: Growth inhibition of human UACC62 cells after 48 hrs by SRB assay; details: UACC-62, 48 h; how it was run: as §2
[21] = Growth inhibition of human LOXIMVI cells after 48 hrs by SRB assay; details: LOX IMVI; how it was run: as §1
[22] = system: NCI-H460; experiment: Growth inhibition of human NCI-H460 cells after 48 hrs by SRB assay; details: NCI-H460, 48 h; how it was run: as §1
[23] = system: UO-31; experiment: Growth inhibition of human UO31 cells after 48 hrs by SRB assay; details: UO-31, 48 h; how it was run: as §2
[24] = system: SW-620; experiment: Growth inhibition of human SW620 cells after 48 hrs by SRB assay; details: SW-620, 48 h; how it was run: as §2
[25] = system: OVCAR-5; experiment: Growth inhibition of human OVCAR5 cells after 48 hrs by SRB assay; details: OVCAR-5, 48 h; how it was run: as §1
[26] = Growth inhibition of human HCC2998 cells after 48 hrs by SRB assay; details: HCC 2998, 48 h; how it was run: as §1
[27] = system: SR; experiment: Growth inhibition of human SR cells after 48 hrs by SRB assay; how it was run: as §2
[28] = Growth inhibition of human SF539 cells after 48 hrs by SRB assay; details: SF-539, 48 h; how it was run: as §1
[29] = system: ACHN; experiment: Growth inhibition of human ACHN cells after 48 hrs by SRB assay; how it was run: as §1
[30] = system: MDA-MB-468; experiment: Growth inhibition of human MDA-MB-468 cells after 48 hrs by SRB assay; details: MDA-MB-468, 48 h; how it was run: as §1
[31] = system: SK-MEL-28; experiment: Growth inhibition of human SK-MEL-28 cells after 48 hrs by SRB assay; details: SK-MEL-28, 48 h; how it was run: as §1
[32] = Growth inhibition of human BT549 cells after 48 hrs by SRB assay; details: BT-549, 48 h; how it was run: as §1
[33] = system: OVCAR-4; experiment: Growth inhibition of human OVCAR4 cells after 48 hrs by SRB assay; details: OVCAR-4, 48 h; how it was run: as §1
[34] = Growth inhibition of human HOP92 cells after 48 hrs by SRB assay; details: HOP-92, 48 h; how it was run: as §1
[35] = system: HCT-116; experiment: Growth inhibition of human HCT116 cells after 48 hrs by SRB assay; details: HCT-116, 48 h; how it was run: as §1
[36] = system: PC-3; experiment: Growth inhibition of human PC3 cells after 48 hrs by SRB assay; details: PC-3, 48 h; how it was run: as §1
[37] = Growth inhibition of human Hs578T cells after 48 hrs by SRB assay; details: Hs-578T; how it was run: as §1
[38] = system: M14; experiment: Growth inhibition of human M14 cells after 48 hrs by SRB assay; details: M14, 48 h; how it was run: as §1
[39] = system: DU-145; experiment: Growth inhibition of human DU145 cells after 48 hrs by SRB assay; details: DU-145, 48 h; how it was run: as §1
[40] = system: SNB-75; experiment: Growth inhibition of human SNB75 cells after 48 hrs by SRB assay; details: SNB-75, 48 h; how it was run: as §2
[41] = system: NCI-H23; experiment: Growth inhibition of human NCI-H23 cells after 48 hrs by SRB assay; details: NCI-H23, 48 h; how it was run: as §1
[42] = system: 786-0; experiment: Growth inhibition of human 786-0 cells after 48 hrs by SRB assay; details: 786-0, 48 h; how it was run: as §1
[43] = system: NCI-H226; experiment: Growth inhibition of human NCI-H226 cells after 48 hrs by SRB assay; details: NCI-H226, 48 h; how it was run: as §1
[44] = system: OVCAR-3; experiment: Growth inhibition of human OVCAR3 cells after 48 hrs by SRB assay; details: OVCAR-3, 48 h; how it was run: as §1
[45] = system: KM12; experiment: Growth inhibition of human KM12 cells after 48 hrs by SRB assay; details: KM12, 48 h; how it was run: as §1
[46] = system: SNB-19; experiment: Growth inhibition of human SNB19 cells after 48 hrs by SRB assay; details: SNB-19, 48 h; how it was run: as §1
[47] = Growth inhibition of human COLO205 cells after 48 hrs by SRB assay; details: COLO 205, 48 h; how it was run: as §1
[48] = Growth inhibition of human RXF393 cells after 48 hrs by SRB assay; details: RXF 393, 48 h; how it was run: as §1
[49] = system: SK-MEL-5; experiment: Growth inhibition of human SK-MEL-5 cells after 48 hrs by SRB assay; details: SK-MEL-5, 48 h; how it was run: as §1
[50] = system: HT-29; experiment: Growth inhibition of human HT-29 cells after 48 hrs by SRB assay; details: HT-29, 48 h; how it was run: as §1
[51] = system: HOP-62; experiment: Growth inhibition of human HOP62 cells after 48 hrs by SRB assay; details: HOP-62, 48 h; how it was run: as §1
[52] = system: A498; experiment: Growth inhibition of human A498 cells after 48 hrs by SRB assay; details: A498, 48 h; how it was run: as §1
[53] = system: U-251; experiment: Growth inhibition of human U251 cells after 48 hrs by SRB assay; details: U-251, 48 h; how it was run: as §2
[54] = system: CAKI-1; experiment: Growth inhibition of human Caki1 cells after 48 hrs by SRB assay; details: CAKI-1, 48 h; how it was run: as §1
[55] = system: MCF7; experiment: Growth inhibition of human MCF7 cells after 48 hrs by SRB assay; details: MCF7, 48 h; how it was run: as §1
[56] = system: HCT-15; experiment: Growth inhibition of human HCT15 cells after 48 hrs by SRB assay; details: HCT-15, 48 h; how it was run: as §1

## COc1cc(/C=C/c2cc3ccccc3[nH]2)cc(OC)c1OC
[1]
  GI50: 1300 nM
[2]
  GI50: 504 nM
[3]
  GI50: 21600 nM
[4]
  GI50: 587 nM
[5]
  GI50: 388 nM
[6]
  GI50: 854 nM
[7]
  GI50: 365 nM
[8]
  GI50: 150 nM
[9]
  GI50: 676 nM
[10]
  GI50: 368 nM
[11]
  GI50: 393 nM
[12]
  GI50: 311 nM
[13]
  GI50: 708 nM
[14]
  GI50: 388 nM
[15]
  GI50: 347 nM
[16]
  GI50: 426 nM
[17]
  GI50: 624 nM
[18]
  GI50: 294 nM
[19]
  GI50: 1640 nM
[20]
  GI50: 465 nM
[21]
  GI50: 664 nM
[22]
  GI50: 374 nM
[23]
  GI50: 172 nM
[24]
  GI50: 333 nM
[25]
  GI50: 963 nM
[26]
  GI50: 2250 nM
[27]
  GI50: 241 nM
[28]
  GI50: 231 nM
[29]
  GI50: 620 nM
[30]
  GI50: 285 nM
[31]
  GI50: 944 nM
[32]
  GI50: 938 nM
[33]
  GI50: 691 nM
[34]
  GI50: 201 nM
[35]
  GI50: 534 nM
[36]
  GI50: 381 nM
[37]
  GI50: 257 nM
[38]
  GI50: 332 nM
[39]
  GI50: 384 nM
[40]
  GI50: 329 nM
[41]
  GI50: 677 nM
[42]
  GI50: 802 nM
[43]
  GI50: 559 nM
[44]
  GI50: 234 nM
[45]
  GI50: 436 nM
[46]
  GI50: 461 nM
[47]
  GI50: 343 nM
[48]
  GI50: 275 nM
[49]
  GI50: 305 nM
[50]
  GI50: 335 nM
[51]
  GI50: 933 nM
[52]
  GI50: 281 nM
[53]
  GI50: 442 nM
[54]
  GI50: 382 nM
[55]
  GI50: 395 nM
[56]
  GI50: 469 nM
